According to ChEMBL document CHEMBL3785023, “Development and Pharmacological Characterization of Selective Blockers of 2-Arachidonoyl Glycerol Degradation with Efficacy in Rodent Models of Multiple Sclerosis and Pain” (J Med Chem, 2016):
Active and inactive are the calls of the source.

Tests used:
Heart = assay: Cardiotoxicity in Langendorff-perfused Sprague-Dawley rat heart assessed as corrected time duration of action potential at 0.01 uM by ECG analysis (reference value: 155.26 +/- 2.96 milliseconds); format: toxicity, tissue-based
Mus musculus [1] = assay: Toxicity in C57BL/6J mouse assessed as changes in locomotor activity at 3 mg/kg, ip; format: organism-based; conditions: in vivo
Salmonella typhimurium = assay: Mutagenicity in Salmonella typhimurium TA100 assessed as increase in number of colonies at 1 uM by Ames test; format: toxicity, organism-based; conditions: salmonella enterica subsp. enterica serovar typhimurium
[2] = Apparent permeability from luminal to abluminal side in human endothelial cells cocultured with pericytes at 100 uM after 20 to 60 mins by LC-UV analysis; format: ADME, cell-based, Endothelial cell
Summary of the method: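 Human BBB model: endothelial cells derived from hematopoietic stem cells, cocultured 6 days with pericytes. Compound (100 µM in Ringer + Hepes) added luminally together with Lucifer yellow as an integrity marker. Incubated 20, 40 and 60 min at 37 °C; abluminal compound measured by LC-UV. Papp = J/(A·C0).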

[3] = biological target: T1, Fatty-acid amide hydrolase 1 (Homo sapiens, UniProt O00519); assay: Inhibition of recombinant C-terminal His-tagged human FAAH expressed in sf21 cells using N-arachidonoyl-[14C]-ethanolamine as substrate assessed as reduction in [14C]ethanolamine production incubated for 30 mins by scintillation counting method
T1 sequence (O00519 whole entry): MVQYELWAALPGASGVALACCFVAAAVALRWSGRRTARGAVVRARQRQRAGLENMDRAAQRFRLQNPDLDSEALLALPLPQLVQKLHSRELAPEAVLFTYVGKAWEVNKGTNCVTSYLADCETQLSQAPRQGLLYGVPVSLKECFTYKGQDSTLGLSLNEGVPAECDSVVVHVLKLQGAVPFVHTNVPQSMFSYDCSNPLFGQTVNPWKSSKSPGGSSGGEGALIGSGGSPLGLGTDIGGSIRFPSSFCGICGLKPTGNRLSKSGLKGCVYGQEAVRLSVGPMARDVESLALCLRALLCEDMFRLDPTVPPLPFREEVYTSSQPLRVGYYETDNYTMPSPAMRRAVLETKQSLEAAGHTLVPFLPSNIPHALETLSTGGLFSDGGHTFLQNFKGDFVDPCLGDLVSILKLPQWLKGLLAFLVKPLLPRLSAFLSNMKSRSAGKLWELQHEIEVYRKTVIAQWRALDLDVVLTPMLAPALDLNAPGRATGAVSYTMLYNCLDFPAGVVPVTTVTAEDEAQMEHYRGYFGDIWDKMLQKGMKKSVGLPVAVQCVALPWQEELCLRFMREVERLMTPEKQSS
Summary of the method: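 Human recombinant FAAH (2 µg/sample) incubated in 50 mM Tris-HCl, pH 9.5, 37 °C, 30 min with N-arachidonoyl-[14C]-ethanolamine diluted with unlabelled AEA. [14C]-ethanolamine released was quantified by scintillation counting of the aqueous phase after extraction with 2 volumes CHCl3/MeOH 1:1. Values are means of three experiments.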

Monoglyceride lipase = biological target: T2, Monoglyceride lipase (Rattus norvegicus, UniProt Q8R431); assay: Inhibition of rat MAGL
T2 sequence (Q8R431 whole entry): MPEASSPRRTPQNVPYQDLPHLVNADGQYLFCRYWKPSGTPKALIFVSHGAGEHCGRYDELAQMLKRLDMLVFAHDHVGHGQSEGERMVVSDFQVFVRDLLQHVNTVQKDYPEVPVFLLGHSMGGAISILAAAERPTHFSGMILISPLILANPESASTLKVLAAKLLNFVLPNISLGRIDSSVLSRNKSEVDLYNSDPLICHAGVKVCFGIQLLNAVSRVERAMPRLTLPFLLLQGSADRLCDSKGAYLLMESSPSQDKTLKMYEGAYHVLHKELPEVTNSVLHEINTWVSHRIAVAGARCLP

Mus musculus [4] = assay: Antinociceptive activity in CD-1 mouse assessed as inhibition of formalin-induced early phase pain response at 0.1 to 0.3 mg/kg, ip dosed 10 mins before formalin injection measured every 5 mins for 60 mins in presence of CB1 antagonist/inverse agonist AM251; format: functional, organism-based
Summary of the method: (§1)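 Male CD-1 mice, n = 6 per group, injected with formalin (1.25% in saline, 30 μL) into the dorsal hind paw. Inhibitor (0.1 or 0.3 mg/kg i.p. in 0.5% DMSO/saline) given 10 min before formalin. Where used, AM251 or AM630 (1 mg/kg i.p.) given 10 min before the inhibitor. Time spent lifting, licking, shaking or flinching the injected paw recorded every 5 min over 60 min.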

Mus musculus [5] = assay: Analgesic activity in po dosed CD-1 mouse model of oxaliplatin-induced neuropathic pain assessed as reversal of lowering of threshold to cold stimuli administered on day 14 after oxaliplatin addition by cold plate test; format: functional, organism-based
Mus musculus [6] = assay: Inhibition of demyelination in experimental autoimmune encephalomyelitis C57BL/6J mouse spinal cord at 3 mg/kg, ip by luxol fast blue staining based microscopic analysis; format: functional, organism-based
Summary of the method: (§2)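 EAE induced in female C57BL/6J mice with MOG35-55, then 3 mg/kg i.p. daily. AM251 or AM630 (1 mg/kg), where used, given 10 min before each dose. Spinal cord white matter stained with Luxol Fast Blue and demyelinated areas assessed by microscopy.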

Mus musculus [7] = assay: Antinociceptive activity in CD-1 mouse assessed as inhibition of formalin-induced late phase pain response at 0.1 to 0.3 mg/kg, ip dosed 10 mins before formalin injection measured every 5 mins for 60 mins in presence of CB1 antagonist/inverse agonist AM251; format: functional, organism-based; summary of the method: as §1
Mus musculus [8] = assay: Inhibition of demyelination in experimental autoimmune encephalomyelitis C57BL/6J mouse spinal cord at 3 mg/kg, ip administered post CB2 antagonist/inverse agonist AM630 addition by luxol fast blue staining based microscopic analysis; format: functional, organism-based; summary of the method: as §2
[9] = biological target: T3, Lysophosphatidylserine lipase ABHD12 (Rattus norvegicus) (UniProt Q6AYT7); assay: Inhibition of ABHD12 in rat brain membranes up to 500 nM preincubated for 20 mins followed by fluorophosphonate-rhodamine addition measured after 30 mins by competitive affinity based proteomic profiling assay; format: cell membranes; conditions: Membrane
T3 sequence (whole entry): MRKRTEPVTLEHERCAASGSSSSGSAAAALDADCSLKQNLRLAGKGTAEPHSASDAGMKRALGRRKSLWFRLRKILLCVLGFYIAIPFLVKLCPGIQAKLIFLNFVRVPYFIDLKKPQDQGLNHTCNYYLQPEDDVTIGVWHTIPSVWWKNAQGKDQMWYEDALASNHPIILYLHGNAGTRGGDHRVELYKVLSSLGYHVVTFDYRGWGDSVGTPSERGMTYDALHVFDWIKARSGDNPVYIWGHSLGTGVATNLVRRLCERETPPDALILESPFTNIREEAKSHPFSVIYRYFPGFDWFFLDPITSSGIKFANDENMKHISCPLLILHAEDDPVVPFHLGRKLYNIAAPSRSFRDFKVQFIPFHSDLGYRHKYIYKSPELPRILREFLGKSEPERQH
Summary of the method: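 Rat brain membranes (1 mg/mL) preincubated with 1–1000 nM inhibitor or DMSO for 20 min at 37 °C. FP-rhodamine then added and incubated a further 30 min at 37 °C. Samples run on SDS-PAGE and serine hydrolase bands quantified by in-gel fluorescence.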

Row | SMILES | Time (Heart) [ms] | Activity (Mus musculus [1]) | Activity (Salmonella typhimurium) | Papp at 100 µM [2] [×10⁻⁶ cm/s] | IC50 [3] [nM] | IC50 (Monoglyceride lipase) [nM] | inhibition (Mus musculus [4]) | Activity (Mus musculus [5]) | inhibition (Mus musculus [6]) | inhibition (Mus musculus [7]) | inhibition (Mus musculus [8]) | inhibition [9]
1 | O=C1[C@H](c2ccc(F)cc2)[C@@H](c2ccc3c(c2)OCO3)N1C1CCN(C(=O)n2cncn2)CC1 (racemic) [listing 1 of 2 here] | 156.3 | Non-toxic | Non-toxic | 47 | 2880 | 0.25 | – | – | – | – | – | –
2 | O=C1[C@H](c2ccc(F)cc2)[C@@H](c2ccc3c(c2)OCO3)N1C1CCN(C(=O)n2cncn2)CC1 (racemic) [listing 2 of 2 here] | – | – | – | – | – | – | inactive | Dose-dependent effect | Active | inactive | inactive | inactive
